Experimental data taken from publication PMC4919611 (EBioMedicine, 2016).

Tests used:
[1] = target: T1, CBFβ-RUNX1 Runt domain binding (Homo sapiens, UniProt Q13951); test: FRET assay of CBFβ; details: inhibition of CBFβ-Runt domain binding
T1 sequence (Q13951 1-141): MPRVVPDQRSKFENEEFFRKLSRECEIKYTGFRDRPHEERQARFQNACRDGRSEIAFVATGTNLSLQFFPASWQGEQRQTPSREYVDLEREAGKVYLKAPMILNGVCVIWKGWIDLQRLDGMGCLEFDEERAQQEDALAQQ
Method in brief: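 FRET binding assay using 100 nM Cerulean-Runt domain and 100 nM Venus-CBFβ across a test compound concentration series. Read-out was the emission ratio at 525/474 nm. Run in duplicate.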

[2] = tested on: panel of 11 leukemia cell lines; test: Viability of a panel of 11 leukemia cell lines; format: cell-based; details: 48 h treatment, 11 cell lines
Method in brief: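 Eleven leukemia lines grown in IMDM with 10% FBS. Plated at 5 × 10^5 cells/ml and treated 48 h with test compound at several doses or DMSO. DAPI-stained; at least 2 × 10^4 events acquired by flow cytometry. Viability taken as percent DAPI-negative cells relative to control.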

CBFβ-RUNX1 binding = details: ref Cunningham et al., 2012; cited from earlier work
CBFβ = target: T2, CBFβ (Homo sapiens, UniProt Q13951); test: NMR detection of interaction with CBFβ; format: binding
T2 sequence (Q13951 1-141): T1 sequence (Q13951 1-141)
Method in brief: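 CBFβ (1-141) in 50 mM KPi pH 7.5, 0.1 mM EDTA, 1 mM DTT, 5% DMSO, 5% D2O. HSQC: 150 μM protein titrated with 600 μM test compound at 800 MHz; 15N/13C shift perturbations taken with versus without compound. STD: 200 μM CBFβ, 2 mM compound, 600 MHz, 25 °C, saturation 500–2000 ms, on-resonance 0.4 ppm, off-resonance 30 ppm.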

RUNX1 Runt domain = RUNX1 Runt domain (Homo sapiens, UniProt Q01196); test: NMR detection of interaction with RUNX1 Runt domain; format: binding
[3] = tested on: CBFβ-Runt domain interaction; details: ref Cunningham et al., 2012; cited from earlier work

Chain of RUNX1 Runt domain (Q01196 50-178 limits assumed): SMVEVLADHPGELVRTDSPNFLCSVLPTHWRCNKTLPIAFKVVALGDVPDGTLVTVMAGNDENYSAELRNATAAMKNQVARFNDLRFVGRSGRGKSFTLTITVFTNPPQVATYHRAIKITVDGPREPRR

Row | Structure (SMILES) | activity in the FRET assay (in words) [1] | growth inhibition / activity against leukemia cell lines (in words) [2] | effect on CBFβ-RUNX1 binding in cells (CBFβ-RUNX1 binding) | interaction with CBFβ by NMR (CBFβ) | interaction with RUNX1 Runt domain by NMR (RUNX1 Runt domain) | effect in the alpha screen assay [3]
1 | c1ccc(-c2nc3ccccc3[nH]2)nc1 [AI-4-88] | complete loss of activity | did not observe any activity |  |  |  | 
2 | O=C1CN=C(c2ccc[nH]2)c2cc(Cl)ccc2N1 [Ro5-3335] | no effect |  | does not show an effect | could not detect any interaction | could not detect any interaction | does not show significant effects
